Source: ChEMBL document CHEMBL1136009, “Novel p53 inactivators with neuroprotective action: syntheses and pharmacological evaluation of 2-imino-2,3,4,5,6,7-hexahydrobenzothiazole and 2-imino-2,3,4,5,6,7-hexahydrobenzoxazole derivatives” (J Med Chem, 2002)

Experiments:
PC-12 [1] = experiment: Effective concentration to induce 25 % protection of rat PC12 cells from camptothecin-induced cell death; format: functional
In short: (§1)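 PC12 cells grown in RPMI1640 with 10% horse serum and 5% fetal calf serum to 70–80% confluence, seeded at 2.2×10^4 cells/mL, grown 12 h. Pretreated 6 h with compound (100–400 nM, 0.4% DMSO final), then camptothecin 40 μM for 24 h. Live cells read by BCECF AM (5 μM, 45 min) fluorescence, ex 490/em 535 nm. EC25/EC50 from logit plot versus log concentration, n = 3.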

PC-12 [2] = experiment: Effective concentration to induce 50 % protection of rat PC12 cells from camptothecin-induced cell death; format: functional, cell-based; in short: as §1
[3] = Neuronal survival of cells in response to compound (100 nM) addition to camptothecin (5 uM) to hippocampal neurons; format: functional, Rattus norvegicus, Hippocampus
In short: (§2)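 Primary hippocampal cultures from embryonic day 18 Sprague–Dawley rats, used at 9–10 days in Neurobasal/B-27 medium. Compound added 1 h before the DNA-damaging agent (camptothecin or etoposide); the agents were made as 500× DMSO stocks. Viable neurons (intact neurites, smooth round soma) were counted in premarked fields before treatment and 24 h after. Results are given as percent survival, mean ± SD.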

[4] = Neuronal survival of cells in response to compound (100 nM) addition to etoposide (2.5 uM) to hippocampal neurons; format: functional, Rattus norvegicus, Hippocampus; in short: as §2
[5] = Neuroprotective action against glutamate (20 uM) induced cell death in hippocampal neurons; format: functional, Rattus norvegicus, Hippocampus
In short: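 E18 Sprague–Dawley rat hippocampal cultures (9–10 days old) were pretreated with compound (0.04 μM) 1 h before glutamate in Locke's medium; glutamate came from a fresh 200× saline stock. Viable neurons in premarked fields were counted before treatment and 24 h after insult onset, judged by neurite and soma morphology. Results are given as percent survival, mean ± SD.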

[6] = Neuronal survival of cells in response to compound (100 nM) addition to camptothecin (5 uM) to rat hippocampal neurons; format: functional, Hippocampus; in short: as §2
[7] = Neuronal survival of cells in response to compound (100 nM) addition to etoposide (2.5 uM) to rat hippocampal neurons; format: functional, Hippocampus; in short: as §2

Row | Structure (SMILES) | EC25 (PC-12 [1]) | EC50 (PC-12 [2]) | Survival [3] | Survival [4] | Survival [5] | Survival [6] | Survival [7]
1 | Nc1nc2c(s1)CCCC2 | 855 nM | 8750 nM |  |  |  |  | 
2 | CCC(=O)Cn1c2c(oc1=N)CCCC2 |  | 145 nM |  |  |  |  | 
3 | Br.N=c1sc2c(n1Cc1ccccc1)CCCC2 | 415 nM | 740 nM | 61% | 78% | 43% |  | 
4 | N=c1sc2c(n1CC(=O)c1ccc(Cl)cc1)CCCC2 | 120 nM | 190 nM |  |  |  |  | 
5 | Br.CCC(=O)Cn1c2c(sc1=N)CCCC2 | 410 nM | 570 nM | 65% | 71% | 43% |  | 
6 | N=c1sc2c(n1CC(=O)c1ccccc1)CCCC2 | 80 nM | 170 nM |  |  |  |  | 
7 | N=c1sc2c(n1CC(=O)c1ccc(-c3ccccc3)cc1)CCCC2 | 340 nM | 770 nM |  |  |  |  | 
8 | CCOC(=O)Cn1c2c(sc1=N)CCCC2 | 230 nM | 595 nM |  |  |  |  | 
9 | Br.Cc1ccc(C(=O)Cn2c3c(sc2=N)CC(C)CC3)cc1 (configuration not stated) | 100 nM | 305 nM |  |  |  | 29% | 60%
10 | N=c1sc2c(n1CC(=O)c1ccc(F)cc1)CCCC2 | 300 nM | 380 nM |  |  |  |  | 
11 | COc1ccc(C(=O)Cn2c3c(sc2=N)CCCC3)cc1 | 150 nM | 180 nM |  |  |  |  | 
12 | COc1cccc(C(=O)Cn2c3c(sc2=N)CCCC3)c1 | 340 nM | 420 nM |  |  |  |  | 
13 | N=c1sc2c(n1CC(=O)c1ccc([N+](=O)[O-])cc1)CCCC2 | 230 nM | 410 nM |  |  |  |  | 
14 | Cc1ccc(C(=O)Cn2c3c(oc2=N)CCCC3)cc1 | 35 nM | 70 nM |  |  |  |  | 
15 | COc1ccccc1C(=O)Cn1c2c(sc1=N)CCCC2 | 250 nM | 350 nM |  |  |  |  | 
